According to ChEMBL document CHEMBL1817631, “Synthesis and characterization of tritylthioethanamine derivatives with potent KSP inhibitory activity” (Bioorg Med Chem, 2011):
The source made the active and inactive calls. The rule behind the calls is not given here.

Assays:
[1] = target: T1, Kinesin-like protein Klp61F (Drosophila melanogaster) (UniProt P46863); experiment: Inhibition of Drosophila melanogaster Klp61F in S2 cells at 100 uM up to 7 hrs by immunofluorescence analysis; assay type: cell-based
T1 sequence (whole entry): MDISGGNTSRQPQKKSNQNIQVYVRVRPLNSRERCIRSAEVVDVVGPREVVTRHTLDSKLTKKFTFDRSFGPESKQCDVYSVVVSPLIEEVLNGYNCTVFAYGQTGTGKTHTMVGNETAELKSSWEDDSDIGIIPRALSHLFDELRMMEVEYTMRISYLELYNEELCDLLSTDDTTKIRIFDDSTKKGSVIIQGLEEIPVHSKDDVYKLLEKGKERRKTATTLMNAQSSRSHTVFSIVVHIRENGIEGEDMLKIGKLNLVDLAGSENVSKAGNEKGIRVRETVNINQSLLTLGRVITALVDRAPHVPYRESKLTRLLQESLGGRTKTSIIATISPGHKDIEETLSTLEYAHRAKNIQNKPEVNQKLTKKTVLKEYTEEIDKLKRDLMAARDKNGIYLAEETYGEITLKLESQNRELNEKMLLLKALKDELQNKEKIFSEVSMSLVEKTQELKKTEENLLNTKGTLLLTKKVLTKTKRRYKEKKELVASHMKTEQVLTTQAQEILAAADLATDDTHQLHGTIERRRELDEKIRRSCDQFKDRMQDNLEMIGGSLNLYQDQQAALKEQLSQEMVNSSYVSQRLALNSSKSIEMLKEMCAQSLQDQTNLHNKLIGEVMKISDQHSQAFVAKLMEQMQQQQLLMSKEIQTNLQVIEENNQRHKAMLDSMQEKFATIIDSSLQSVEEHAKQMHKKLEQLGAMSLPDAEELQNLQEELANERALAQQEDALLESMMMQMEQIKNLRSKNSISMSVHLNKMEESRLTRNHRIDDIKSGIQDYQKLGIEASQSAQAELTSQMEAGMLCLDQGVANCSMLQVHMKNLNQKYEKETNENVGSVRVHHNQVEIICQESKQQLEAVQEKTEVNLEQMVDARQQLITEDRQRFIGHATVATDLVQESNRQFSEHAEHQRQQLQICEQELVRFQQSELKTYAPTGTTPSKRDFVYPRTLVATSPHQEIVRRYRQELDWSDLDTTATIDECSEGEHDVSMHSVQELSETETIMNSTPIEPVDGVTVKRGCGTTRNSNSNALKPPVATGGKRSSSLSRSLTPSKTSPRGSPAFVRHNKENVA
In short: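 Drosophila S2 cells were exposed to compound over a three-log concentration range up to 100 μM, with treatments extending up to 7 h. Bipolar spindle formation was scored by immunofluorescence.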

HL-60(TB) = experiment: Growth inhibition of human HL-60(TB) cells; assay type: functional
[2] = Growth inhibition of human […] cells; assay type: functional
NCI-H322M = experiment: Growth inhibition of human NCI-H322M cells; assay type: functional
HCC 2998 = experiment: Growth inhibition of human HCC2998 cells; assay type: functional
HCT-15 = experiment: Growth inhibition of human HCT15 cells; assay type: functional
HT-29 = experiment: Growth inhibition of human HT-29 cells; assay type: functional
SW-620 = experiment: Growth inhibition of human SW620 cells; assay type: functional
SF-539 = experiment: Growth inhibition of human SF539 cells; assay type: functional
SNB-19 = experiment: Growth inhibition of human SNB19 cells; assay type: functional
SNB-75 = experiment: Growth inhibition of human SNB75 cells; assay type: functional
LOX IMVI = experiment: Growth inhibition of human LOXIMVI cells; assay type: functional
M14 = experiment: Growth inhibition of human M14 cells; assay type: functional
SK-MEL-28 = experiment: Growth inhibition of human SK-MEL-28 cells; assay type: functional
SK-MEL-5 = experiment: Growth inhibition of human SK-MEL-5 cells; assay type: functional
UACC-62 = experiment: Growth inhibition of human UACC62 cells; assay type: functional
OVCAR-5 = experiment: Growth inhibition of human OVCAR5 cells; assay type: functional
ACHN = experiment: Growth inhibition of human ACHN cells; assay type: functional
SN12C = experiment: Growth inhibition of human SN12C cells; assay type: functional
TK-10 = experiment: Growth inhibition of human TK10 cells; assay type: functional
UO-31 = experiment: Growth inhibition of human UO31 cells; assay type: functional
HeLa = experiment: Induction of KSP depletion in human HeLa cells after 4 hrs by immunofluorescence analysis; assay type: functional, cell-based
In short: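 HeLa cells were treated 4 h across a concentration series of compound in DMSO, then fixed in 100% MeOH at −20 °C. They were probed overnight at 4 °C with mouse anti-KSP and rabbit anti-EB1 to mark microtubules, with Alexa Fluor secondaries and DNA counterstain. KSP (green channel) images were taken at equivalent exposure times.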

[3] = Inhibition of bipolar spindle formation in Strongylocentrotus purpuratus eggs; assay type: functional, Egg
In short: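 S. purpuratus eggs (gametes released with 0.5M KCl) were fertilized in artificial seawater with 2 mM 3-amino triazole and stripped of envelopes 20 min post-fertilization. They were then cultured with 0.1% DMSO or inhibitor at 100 nM–100 μM, fixed at first mitosis and stained for microtubules and DNA. 100 cells per condition were scored for bipolar spindles to derive EC50.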

NCI-H226 = experiment: Growth inhibition of human NCI-H226 cells; assay type: functional
SK-OV-3 = experiment: Growth inhibition of human SKOV3 cells; assay type: functional

With `COc1ccc(C(SC[C@@H](N)C(=O)O)(c2ccccc2)c2ccccc2)cc1` the inhibition [1] was “inactive”.
With `CCOC(=O)C1=C(C)NC(=S)NC1c1cccc(O)c1` (stereo not drawn) [MONASTROL] the GI50 (HL-60(TB)) was 25.1 µM, the GI50 [2] was 31.6 µM and the GI50 (NCI-H322M) was 39.8 µM. For the same compound, the GI50 (HCC 2998) was 39.8 µM, the GI50 (HCT-15) was 39.8 µM and the GI50 (HT-29) was 79.4 µM. It also gave a GI50 (SW-620) of 39.8 µM, a GI50 (SF-539) of 50.1 µM and a GI50 (SNB-19) of 79.4 µM. The GI50 (SNB-75) was 39.8 µM, the GI50 (LOX IMVI) was 79.4 µM and the GI50 (M14) was 25.1 µM. It also gave a GI50 (SK-MEL-28) of 79.4 µM, a GI50 (SK-MEL-5) of 39.8 µM and a GI50 (UACC-62) of 39.8 µM. For the same compound, the GI50 (OVCAR-5) was 79.4 µM, the GI50 (ACHN) was 79.4 µM and the GI50 (SN12C) was 39.8 µM. For the same compound, the GI50 (TK-10) was 100 µM and the GI50 (UO-31) was 100 µM.
With `N[C@@H](CSC(c1ccccc1)(c1ccccc1)c1ccccc1)C(=O)O` [S-TRITYL-L-CYSTEINE] the Activity (HeLa) was “Dose-dependent effect”, the inhibition [1] was “inactive” and the EC50 [3] was ≥ 100 µM. For the same compound, the GI50 (NCI-H226) was 100 µM, the GI50 (OVCAR-5) was 100 µM and the GI50 (SK-OV-3) was 100 µM. For the same compound, the GI50 (UO-31) was 100 µM.
